Assay results taken from ChEMBL document CHEMBL3102844, “Synthesis and evaluation of Strychnos alkaloids as MDR reversal agents for cancer cell eradication” (Bioorg Med Chem, 2014).
pIC50, pKd: −log10 of the molar value. Calls of active or inactive are those of the source. The rule behind the calls is not given here.

Experiments:
[1] = target: T1, ATP-dependent translocase ABCB1 (Homo sapiens, UniProt P08183); experiment: Inhibition of human MDR1 overexpressed in human KB cells assessed as potentiation of vincristine-induced cytotoxicity at 3 uM incubated for 1 hr prior to vincristine challenge measured after 4 days by MTT assay relative to verapamil; type: cell-based; settings: 96 h
[2] = target: T1, ATP-dependent translocase ABCB1; experiment: Inhibition of p-glycoprotein (unknown origin) overexpressed in human KBV20C cells assessed as potentiation of vincristine-induced cytotoxicity at 1 uM incubated for 1 hr prior to vincristine challenge measured after 4 days by MTT assay; type: cell-based; settings: 96 h
[3] = Binding affinity to p-glycoprotein (unknown origin) by intrinsic tryptophan fluorescence quenching assay; design: species or system Homo sapiens
KB = experiment: Cytotoxicity against human KB cells overexpressing human MDR1 assessed as reduction in cell viability after 4 days by MTT assay; type: functional, cell-based
In short: (§1)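 KB-MDR (1000 cells/well) or KB-V20C (2000 cells/well) Pgp-overexpressing KB lines in RPMI1640 with 10% FBS; cultured 4 days with serial concentrations of test compound. Viability read by MTT endpoint absorbance. IC50 obtained by fitting a sigmoid Emax model to viability versus concentration; duplicates from three independent experiments.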

KBV20C = experiment: (§2) Cytotoxicity against human KBV20C cells overexpressing pgp assessed as reduction in cell viability after 4 days by MTT assay; type: functional, cell-based; in short: as §1
[4] = target: T1, ATP-dependent translocase ABCB1; experiment: Inhibition of p-glycoprotein (unknown origin) overexpressed in human KBV20C cells assessed as potentiation of vincristine-induced cytotoxicity at 3 uM incubated for 1 hr prior to vincristine challenge measured after 4 days by MTT assay; type: cell-based; settings: 96 h
[5] = target: T1, ATP-dependent translocase ABCB1; experiment: Inhibition of human MDR1 overexpressed in human KB cells assessed as potentiation of vincristine-induced cytotoxicity at 1 uM incubated for 1 hr prior to vincristine challenge measured after 4 days by MTT assay relative to verapamil; type: cell-based; settings: 96 h
Homo sapiens [6] = organism: Homo sapiens; experiment: Induction of human recombinant p-glycoprotein ATPase activity using ATP as substrate at 0.3 to 1 mM after 40 mins by luciferase-mediated Pgp-Glo assay
In short: (§3)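 Reaction started with ATP (5 mM final), 40 min at 37 °C, stopped with ATP detection reagent; residual ATP read by luciferase luminescence. Luminescence difference gives effect on ATPase activity. Triplicates in two independent experiments.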

[7] = target: T1, ATP-dependent translocase ABCB1; experiment: Inhibition of human MDR1 overexpressed in human KB cells assessed as potentiation of vincristine-induced cytotoxicity at 0.28 uM incubated for 1 hr prior to vincristine challenge measured after 4 days by MTT assay relative to verapamil; type: cell-based; settings: 96 h
Homo sapiens [8] = organism: Homo sapiens; experiment: Inhibition of human recombinant p-glycoprotein ATPase activity using ATP as substrate at 0.3 to 1 mM after 40 mins by luciferase-mediated Pgp-Glo assay; in short: as §3
[9] = target: T1, ATP-dependent translocase ABCB1; experiment: Inhibition of human MDR1 overexpressed in human KB cells assessed as potentiation of vincristine-induced cytotoxicity at 0.07 uM incubated for 1 hr prior to vincristine challenge measured after 4 days by MTT assay relative to verapamil; type: cell-based; settings: 96 h
[10] = target: T1, ATP-dependent translocase ABCB1; experiment: Inhibition of p-glycoprotein (unknown origin) overexpressed in human KBV20C cells assessed as potentiation of vincristine-induced cytotoxicity at 0.07 uM incubated for 1 hr prior to vincristine challenge measured after 4 days by MTT assay; type: cell-based; settings: 96 h
In short: (§4)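 Pgp-overexpressing KB-MDR or KB-V20C cells, 1000–2000 cells/well in RPMI1640 with 10% FBS, pretreated 1 h with modulator at final 0.07–3.0 µM, then exposed to serial dilutions of vincristine or doxorubicin for four days. […] Viability read by MTT. Cytotoxic-drug IC50 obtained by sigmoid Emax fit; duplicates, three independent experiments.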

[11] = target: T1, ATP-dependent translocase ABCB1; experiment: Inhibition of p-glycoprotein (unknown origin) overexpressed in human KBV20C cells assessed as potentiation of vincristine-induced cytotoxicity at 0.28 uM incubated for 1 hr prior to vincristine challenge measured after 4 days by MTT assay; type: cell-based; settings: 96 h; in short: as §4
[12] = as §2; type: functional, cell-based; settings: 96 h; in short: as §1
[13] = target: T1, ATP-dependent translocase ABCB1; experiment: Inhibition of p-glycoprotein (unknown origin) overexpressed in human KBV20C cells assessed as potentiation of vincristine-induced cytotoxicity at 0.14 uM incubated for 1 hr prior to vincristine challenge measured after 4 days by MTT assay; type: cell-based; settings: 96 h; in short: as §4
[14] = target: T1, ATP-dependent translocase ABCB1; experiment: Inhibition of human MDR1 overexpressed in human KB cells assessed as potentiation of vincristine-induced cytotoxicity at 0.14 uM incubated for 1 hr prior to vincristine challenge measured after 4 days by MTT assay relative to verapamil; type: cell-based; settings: 96 h
[15] = target: T1, ATP-dependent translocase ABCB1; experiment: Inhibition of human MDR1 overexpressed in human KB cells assessed as potentiation of doxorubicin-induced cytotoxicity at 1 uM incubated for 1 hr prior to […] measured after 4 days by MTT assay relative to verapamil; type: cell-based; settings: 96 h

T1 sequence (P08183 whole entry): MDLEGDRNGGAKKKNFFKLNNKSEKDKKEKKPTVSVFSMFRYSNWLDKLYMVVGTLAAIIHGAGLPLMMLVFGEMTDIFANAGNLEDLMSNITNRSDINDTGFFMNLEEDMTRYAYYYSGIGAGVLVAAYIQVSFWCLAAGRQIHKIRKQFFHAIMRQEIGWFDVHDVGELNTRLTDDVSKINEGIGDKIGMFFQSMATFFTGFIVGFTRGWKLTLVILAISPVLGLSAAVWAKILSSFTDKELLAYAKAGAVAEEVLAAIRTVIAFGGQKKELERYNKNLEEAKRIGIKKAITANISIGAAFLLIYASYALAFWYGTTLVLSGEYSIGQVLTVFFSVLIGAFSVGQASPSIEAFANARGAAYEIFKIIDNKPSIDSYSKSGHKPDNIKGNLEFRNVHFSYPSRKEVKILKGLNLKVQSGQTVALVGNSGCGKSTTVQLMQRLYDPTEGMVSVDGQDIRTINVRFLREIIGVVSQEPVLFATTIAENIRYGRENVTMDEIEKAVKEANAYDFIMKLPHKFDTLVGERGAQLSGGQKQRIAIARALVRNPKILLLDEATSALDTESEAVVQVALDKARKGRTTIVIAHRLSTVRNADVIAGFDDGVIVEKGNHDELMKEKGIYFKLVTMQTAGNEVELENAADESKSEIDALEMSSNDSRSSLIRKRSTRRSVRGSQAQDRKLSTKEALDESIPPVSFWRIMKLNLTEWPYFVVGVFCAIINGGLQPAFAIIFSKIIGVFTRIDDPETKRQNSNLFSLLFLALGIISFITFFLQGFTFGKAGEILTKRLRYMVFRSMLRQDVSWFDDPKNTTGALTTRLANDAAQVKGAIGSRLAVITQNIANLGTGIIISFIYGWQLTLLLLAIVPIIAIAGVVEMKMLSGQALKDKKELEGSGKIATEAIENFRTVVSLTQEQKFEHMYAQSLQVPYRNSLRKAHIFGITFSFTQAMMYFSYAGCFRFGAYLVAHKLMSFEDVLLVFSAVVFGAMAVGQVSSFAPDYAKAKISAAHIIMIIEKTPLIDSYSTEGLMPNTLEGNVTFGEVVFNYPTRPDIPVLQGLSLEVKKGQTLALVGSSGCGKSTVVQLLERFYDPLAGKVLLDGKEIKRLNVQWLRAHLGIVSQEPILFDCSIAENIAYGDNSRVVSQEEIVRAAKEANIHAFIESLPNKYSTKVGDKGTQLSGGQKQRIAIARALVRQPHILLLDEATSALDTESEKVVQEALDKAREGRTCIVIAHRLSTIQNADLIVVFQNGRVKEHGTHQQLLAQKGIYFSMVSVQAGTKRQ

Structure (SMILES) | pKd [3] | fold change (FC) [1] | fold change (FC) [2] | Activity (KB) | Activity (KBV20C) | fold change (FC) [4] | fold change (FC) [5] | Activity (Homo sapiens [6]) | fold change (FC) [7] | inhibition (Homo sapiens [8]) | fold change (FC) [9] | fold change (FC) [10] | fold change (FC) [11] | pIC50 [12] | fold change (FC) [13] | fold change (FC) [14] | fold change (FC) [15]
C/C=C1\CN2CC[C@]34C(=C(C(=O)OC)[C@H]1C[C@H]23)Nc1ccccc14 | 4.00 | 3.8 | 0.2 | Dose-dependent effect | Dose-dependent effect | 0.4 | 2.5 | Active | – | – | – | – | – | – | – | – | –
C/C=C1\CN2CC[C@]34C(=C(C=O)[C@H]1C[C@H]23)Nc1ccccc14 | 4.09 | 2.1 | 0.2 | Dose-dependent effect | Dose-dependent effect | 0.3 | 2.1 | Active | – | – | – | – | – | – | – | – | –
CC[C@@H]1CN2CC[C@]34c5ccccc5-n5c3c(cc(C(=O)NCc3cc(OC)c(OC)c(OC)c3)c5=O)[C@H]1C[C@H]24 | 5.35 | – | – | Dose-dependent effect | Dose-dependent effect | – | 93.8 | – | 3.8 | Active | 2.1 | 0.6 | 1.5 | 6.42 | 1 | 2.5 | 20
CC[C@@H]1CN2CC[C@]34C(=C(C(=O)OC)[C@H]1C[C@H]23)Nc1ccccc14 | 4.04 | 3.8 | 0.1 | Dose-dependent effect | Dose-dependent effect | 0.2 | 2.5 | – | – | Active | – | – | – | – | – | – | –

Now from value to molecule, other results behind:

pKd [3] | Structure (SMILES) | fold change (FC) [1] | fold change (FC) [2] | Activity (KB) | Activity (KBV20C) | fold change (FC) [4] | fold change (FC) [5] | Activity (Homo sapiens [6]) | fold change (FC) [7] | inhibition (Homo sapiens [8]) | fold change (FC) [9] | fold change (FC) [10] | fold change (FC) [11] | pIC50 [12] | fold change (FC) [13] | fold change (FC) [14] | fold change (FC) [15]
4.85 | CC[C@@H]1CN2CC[C@]34c5ccccc5-n5c3c(cc(C(N)=O)c5=O)[C@H]1C[C@H]24 [LEUCONICINE A] | 5 | 0.3 | Dose-dependent effect | Dose-dependent effect | 0.6 | 3.8 | – | – | – | – | – | – | – | – | – | –
4.86 | CC[C@@H]1CN2CC[C@]34c5ccccc5-n5c3c(cc(C(=O)OC)c5=O)[C@H]1C[C@H]24 [LEUCONICINE B] | 6.8 | 0.2 | Dose-dependent effect | Dose-dependent effect | 0.3 | 3.8 | Active | – | – | – | – | – | – | – | – | –
4.79 | C/C=C1\CN2CC[C@]34c5ccccc5-n5c3c(cc(C(=O)OC)c5=O)[C@H]1C[C@H]24 | 3.8 | 0.2 | Dose-dependent effect | Dose-dependent effect | 0.3 | 2.1 | Active | – | – | – | – | – | – | – | – | –
